Test results: ChEMBL document CHEMBL4387708, “Enhancement of Benzothiazoles as Pteridine Reductase-1 Inhibitors for the Treatment of Trypanosomatidic Infections” (J Med Chem, 2019)

How the values were obtained:
[1] = Cytotoxicity against human U2OS cells assessed as reduction in cell number; format: cell-based
[2] = target: T1, Pteridine reductase 1 (Leishmania major, UniProt Q01782); assay: Inhibition of Leishmania major pteridine reductase 1 using di-hydrobiopterine as substrate in presence of NADPH; conditions: read-out: IC50
T1 sequence (Q01782 whole entry): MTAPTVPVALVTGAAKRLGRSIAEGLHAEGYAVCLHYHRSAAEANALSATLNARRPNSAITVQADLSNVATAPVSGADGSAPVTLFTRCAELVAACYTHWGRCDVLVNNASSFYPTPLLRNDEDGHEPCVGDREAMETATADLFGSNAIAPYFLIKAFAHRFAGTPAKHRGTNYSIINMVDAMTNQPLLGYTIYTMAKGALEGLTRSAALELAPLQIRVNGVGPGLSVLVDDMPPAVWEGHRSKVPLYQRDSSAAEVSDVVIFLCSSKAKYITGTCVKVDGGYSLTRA
Procedure, shortened: (§1)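 Photometric PTR1 assay with NADPH and dihydrobiopterin substrate. H₄B formation is coupled non-enzymatically to cytochrome c reduction, read as signal increase at 550 nm.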

[3] = Half-life in BALB/c mouse at 20 mg/kg, po co-formulated with hydroxypropyl-beta-cyclodextrin by LC-MS analysis; format: ADME, organism-based; conditions: in vivo
Procedure, shortened: (§2)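 Snapshot PK in healthy BALB/c mice. Free compound given in 8% DMSO at 1 mg/kg IV or 20 mg/kg per os; for the formulated arm it was solubilized with hydroxypropyl-β-cyclodextrin (50%) and given at 20 mg/kg per os. Plasma levels were quantified by LC-MS on a C18 column with triple-quadrupole ESI detection in positive ion mode.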

[4] = target: Cytochrome P450 2C19 (Homo sapiens, UniProt P33261); assay: Inhibition of human CYP2C19 expressed in baculovirus infected insect cells using beetle D-luciferin as substrate preincubated for 30 mins followed by NADPH addition and measured after 30 mins by CYP450-Glo assay
Chain of Cytochrome P450 2C19 (P33261 whole entry): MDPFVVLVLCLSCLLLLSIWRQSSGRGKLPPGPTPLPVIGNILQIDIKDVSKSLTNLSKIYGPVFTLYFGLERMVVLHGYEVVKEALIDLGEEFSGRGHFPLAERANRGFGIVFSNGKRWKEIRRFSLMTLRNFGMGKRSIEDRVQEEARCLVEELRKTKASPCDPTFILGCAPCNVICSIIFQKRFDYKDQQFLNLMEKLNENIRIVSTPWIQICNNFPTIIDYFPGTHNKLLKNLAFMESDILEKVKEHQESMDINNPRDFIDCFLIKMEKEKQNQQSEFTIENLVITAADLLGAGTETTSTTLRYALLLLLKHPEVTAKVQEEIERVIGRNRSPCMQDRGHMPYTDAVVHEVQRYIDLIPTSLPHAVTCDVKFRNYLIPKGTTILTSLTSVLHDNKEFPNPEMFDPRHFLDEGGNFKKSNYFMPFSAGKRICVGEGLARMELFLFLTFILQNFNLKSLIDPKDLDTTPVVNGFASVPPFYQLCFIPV

[5] = Ratio of Cmax BALB/c mouse at 20 mg/kg, po co-formulated with hydroxypropyl-beta-cyclodextrin to EC50 for Trypanosoma brucei bloodstream forms; format: ADME, organism-based; conditions: in vivo
[6] = tested on: Trypanosoma brucei; assay: Inhibition of N-terminal His-tagged Trypanosoma brucei pteridine reductase 1 at 50 uM using di-hydrobiopterine as substrate measured at 1 min interval for 50 mins in presence of NADPH relative to control; procedure, shortened: as §1
[7] = Cytotoxicity against human A549 cells after 48 hrs by Celltiter-glo assay; format: cell-based
[8] = tested on: Trypanosoma brucei; assay: Inhibition of PTR1 in Trypanosoma brucei bloodstream forms assessed as potentiation of methotrexate-induced parasitic cell growth inhibition at 10 uM measured after 72 hrs by resazurin-based fluorescence assay (reference value: 19 +/- 6%)
Procedure, shortened: (§3)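 Bloodstream-form T. brucei resazurin assay: 72 h at 37 °C, 5% CO₂, then fluorescence at ex 540/em 620 nm. Benzothiazole was tested at 10 μM alone and with 4 μM methotrexate. The index is the combination's activity divided by the sum of the activities of 10 μM benzothiazole and 4 μM methotrexate given separately.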

[9] = Clearance in BALB/c mouse at 20 mg/kg, po co-formulated with hydroxypropyl-beta-cyclodextrin by LC-MS analysis; format: ADME, organism-based; conditions: in vivo; procedure, shortened: as §2
[10] = target: Cytochrome P450 2C9 (Homo sapiens, UniProt P11712); assay: Inhibition of human CYP2C9 expressed in baculovirus infected insect cells using beetle D-luciferin as substrate preincubated for 30 mins followed by NADPH addition and measured after 30 mins by CYP450-Glo assay
Chain of Cytochrome P450 2C9 (P11712 whole entry): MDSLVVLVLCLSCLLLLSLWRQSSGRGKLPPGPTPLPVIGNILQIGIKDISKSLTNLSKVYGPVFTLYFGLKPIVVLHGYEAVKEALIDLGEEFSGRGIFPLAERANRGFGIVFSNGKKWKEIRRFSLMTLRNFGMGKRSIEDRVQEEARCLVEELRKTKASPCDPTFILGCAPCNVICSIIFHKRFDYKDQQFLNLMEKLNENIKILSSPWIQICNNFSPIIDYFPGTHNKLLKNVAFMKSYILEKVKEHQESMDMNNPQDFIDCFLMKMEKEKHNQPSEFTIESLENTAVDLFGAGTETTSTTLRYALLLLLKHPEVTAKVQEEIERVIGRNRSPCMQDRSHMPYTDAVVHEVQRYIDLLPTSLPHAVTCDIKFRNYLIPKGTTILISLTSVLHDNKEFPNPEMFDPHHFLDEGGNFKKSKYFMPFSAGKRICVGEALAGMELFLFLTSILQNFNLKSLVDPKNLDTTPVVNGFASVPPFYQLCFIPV

[11] = tested on: hERG; assay: Selectivity index ratio of IC50 for human ERG to EC50 for growth inhibition of Trypanosoma brucei bloodstream forms; format: toxicity; conditions: read-out: Ratio IC50/EC50
[12] = tested on: CYP1A2; assay: Selectivity index ratio of IC50 for CYP1A2 (unknown origin) to EC50 for growth inhibition of Trypanosoma brucei bloodstream forms; format: toxicity; conditions: read-out: Ratio IC50/EC50
[13] = AUC in BALB/c mouse at 20 mg/kg, po by LC-MS analysis; format: ADME, organism-based; conditions: in vivo; procedure, shortened: as §2
[14] = Cytotoxicity against human THP1 cells after 72 hrs by MTT assay; format: cell-based, THP-1; conditions: read-out: NOAEL
[15] = Half-life in BALB/c mouse at 20 mg/kg, po by LC-MS analysis; format: ADME, organism-based; conditions: in vivo; procedure, shortened: as §2
[16] = target: Cytochrome P450 2D6 (Homo sapiens, UniProt P10635); assay: Inhibition of human CYP2D6 expressed in baculovirus infected insect cells using beetle D-luciferin as substrate preincubated for 30 mins followed by NADPH addition and measured after 30 mins by CYP450-Glo assay
Chain of Cytochrome P450 2D6 (P10635 whole entry): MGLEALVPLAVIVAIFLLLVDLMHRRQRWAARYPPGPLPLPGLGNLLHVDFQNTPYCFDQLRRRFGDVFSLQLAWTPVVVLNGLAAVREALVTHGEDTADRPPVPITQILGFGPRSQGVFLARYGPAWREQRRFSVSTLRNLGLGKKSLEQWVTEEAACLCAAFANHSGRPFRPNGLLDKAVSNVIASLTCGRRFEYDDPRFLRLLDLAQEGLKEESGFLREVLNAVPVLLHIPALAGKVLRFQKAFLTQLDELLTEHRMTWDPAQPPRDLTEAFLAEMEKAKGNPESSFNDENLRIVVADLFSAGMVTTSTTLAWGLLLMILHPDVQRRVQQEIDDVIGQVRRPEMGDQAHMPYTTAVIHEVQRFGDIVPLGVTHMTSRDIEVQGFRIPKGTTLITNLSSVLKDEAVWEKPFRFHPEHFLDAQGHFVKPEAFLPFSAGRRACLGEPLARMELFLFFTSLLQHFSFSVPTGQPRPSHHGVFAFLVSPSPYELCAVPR

[17] = tested on: CYP2C19; assay: Selectivity index ratio of IC50 for CYP2C19 (unknown origin) to EC50 for growth inhibition of Trypanosoma brucei bloodstream forms; format: toxicity; conditions: read-out: Ratio IC50/EC50
[18] = tested on: CYP2D6; assay: Selectivity index ratio of IC50 for CYP2D6 (unknown origin) to EC50 for growth inhibition of Trypanosoma brucei bloodstream forms; format: toxicity; conditions: read-out: Ratio IC50/EC50
[19] = target: T2, Cytochrome P450 1A2 (Homo sapiens, UniProt P05177); assay: Inhibition of human CYP1A2 expressed in baculovirus infected insect cells using beetle D-luciferin as substrate preincubated for 30 mins followed by NADPH addition and measured after 30 mins by CYP450-Glo assay
T2 sequence (P05177 whole entry): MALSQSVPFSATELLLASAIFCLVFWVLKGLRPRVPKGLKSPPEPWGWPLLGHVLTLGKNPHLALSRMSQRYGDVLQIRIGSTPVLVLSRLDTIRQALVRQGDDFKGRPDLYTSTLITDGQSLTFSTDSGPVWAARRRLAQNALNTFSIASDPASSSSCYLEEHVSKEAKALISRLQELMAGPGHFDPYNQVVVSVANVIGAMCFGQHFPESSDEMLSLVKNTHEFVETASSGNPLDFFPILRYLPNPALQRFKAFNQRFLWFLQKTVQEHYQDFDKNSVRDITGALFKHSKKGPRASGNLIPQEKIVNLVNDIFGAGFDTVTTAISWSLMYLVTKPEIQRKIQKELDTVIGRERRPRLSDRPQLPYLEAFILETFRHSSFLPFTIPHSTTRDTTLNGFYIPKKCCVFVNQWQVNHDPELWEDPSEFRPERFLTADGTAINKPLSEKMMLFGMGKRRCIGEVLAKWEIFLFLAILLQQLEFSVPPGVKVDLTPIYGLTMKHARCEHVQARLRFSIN

[20] = tested on: Trypanosoma brucei; assay: Growth inhibition of Trypanosoma brucei bloodstream forms measured after 72 hrs by resazurin-based fluorescence assay; format: organism-based
Procedure, shortened: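 Mid-log bloodstream-form T. brucei were seeded at a final 5 x 10^3/mL in supplemented HMI-9 with serial compound dilutions. Cultures ran 72 h at 37 °C, 5% CO₂, then 4 h more after resazurin. Fluorescence was read at ex 540/em 620 nm, and EC₅₀ was fitted by non-linear regression.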

[21] = tested on: Leishmania infantum; assay: Growth inhibition of luciferase expressing Leishmania infantum axenic amastigotes infected in human THP1 cells at 10 uM measured after 72 hrs by steady-glo luminescence assay relative to control; format: organism-based; conditions: leishmania infantum, 72 h, 10 µM
[22] = tested on: Trypanosoma brucei; assay: Inhibition of PTR1 in Trypanosoma brucei bloodstream forms assessed as potentiation of methotrexate-induced parasitic cell growth inhibition by measuring potentiation index at 10 uM measured after 72 hrs by resazurin-based fluorescence assay relative to control (methotrexate); format: functional; procedure, shortened: as §3
[23] = Selectivity index ratio of IC50 for mitochondrial toxicity in human 786-O cells to EC50 for growth inhibition of Trypanosoma brucei bloodstream forms; format: cell-based; conditions: read-out: Ratio IC50/EC50

Question: Which GI50 [1] does the source give for `Nc1nc2ccc(C(=O)NCc3ccccc3)cc2s1` here?
Answer: The GI50 was > 25 µM.

Question: And the IC50 [2]?
Answer: Its IC50 is 61.3 µM.

Question: What about the half-life [3] of the same molecule?
Answer: The half-life was 34.8 h.

Question: And the IC50 [4]?
Answer: The IC50 was > 25 µM.

Question: And the Ratio [5]?
Answer: Its Ratio is 1.9.

Question: What about the inhibition [6] of the same molecule?
Answer: Its inhibition is > 60%.

Question: And the GI50 at 48 h [7]?
Answer: Its GI50 at 48 h is > 25 µM.

Question: What about the growth inhibition (GI) [8] of the same molecule?
Answer: The growth inhibition (GI) was 30%.

Question: And the CL/F [9]?
Answer: Its CL/F is 41 mL/min/kg.

Question: And the IC50 [10]?
Answer: Its IC50 is > 25 µM.

Question: What about the selectivity ratio [11] of the same molecule?
Answer: Its selectivity ratio is > 10.

Question: And the selectivity ratio [12]?
Answer: Its selectivity ratio is > 10.

Question: And the AUC [13]?
Answer: Its AUC is 4690 ng·h/mL.

Question: What about the MNTC at 72 h [14] of the same molecule?
Answer: The MNTC at 72 h was > 25 µM.

Question: What about the half-life [15] of the same molecule?
Answer: The half-life was 43.5 h.

Question: And the IC50 [16]?
Answer: The IC50 was 10 to 25 µM.

Question: What about the selectivity ratio [17] of the same molecule?
Answer: The selectivity ratio was > 10.

Question: And the selectivity ratio [18]?
Answer: Its selectivity ratio is > 10.

Question: And the IC50 [19]?
Answer: The IC50 was > 25 µM.

Question: What about the EC50 [20] of the same molecule?
Answer: The EC50 was 7 µM.

Question: And the “growth inhibition (GI)” value [21]?
Answer: Its value is “Non-Toxic”.

Question: What about the Ratio [22] of the same molecule?
Answer: Its Ratio is 1.6.

Question: And the selectivity ratio [23]?
Answer: Its selectivity ratio is > 10.
